From ChEMBL document CHEMBL1938334, “Quinoline tricyclic derivatives. Design, synthesis and evaluation of the antiviral activity of three new classes of RNA-dependent RNA polymerase inhibitors” (Bioorg Med Chem, 2011)

What was measured:
[1] = Cytotoxicity against human MT4 cells after 96 hrs by MTT assay; assay type: cell-based
Procedure, shortened: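 Exponentially growing MT-4 cells seeded at 1×10^5 cells/mL in RPMI-1640 with 10% FBS, penicillin and streptomycin. Incubated with serial compound dilutions at 37 °C, 5% CO2 for 96 h; viability by MTT. CC50 by linear regression relative to untreated controls; mean of three independent determinations.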

[2] = system: Human immunodeficiency virus 1; test: Antiviral activity against HIV1 3B infected in human MT4 cells assessed as inhibition of virus-induced cytopathogenicity after 4 days by MTT assay; assay type: functional, organism-based; conditions: Human immunodeficiency virus 1, 3B, MT4, 96 h
Procedure, shortened: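 MT-4 cells (1×10^4 per well) were infected with HIV-1 IIIB at 100 CCID50, m.o.i. 0.01, together with serial compound dilutions. Viability was read by MTT after 4 days at 37 °C. EC50 was taken by linear regression versus untreated controls. Mean of three determinations.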

[3] = Cytotoxicity against MDBK cells after 48 to 96 hrs by MTT assay; assay type: cell-based, Bos taurus; conditions: cattle
Procedure, shortened: (§1)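 MDBK seeded at 6×10^5 and BHK at 1×10^6 cells/mL in MEM-Earle's with L-glutamine, 1 mM pyruvate, kanamycin, plus 10% horse serum (MDBK) or 10% FBS (BHK). Cells were grown at 37 °C, 5% CO2 with serial compound dilutions (DMSO stocks diluted in medium). Viability by MTT after 48–96 h. CC50 was taken by linear regression versus untreated controls; three independent determinations.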

[4] = Antiviral activity against Bovine viral diarrhea virus 1-NADL infected in MDBK cells assessed as inhibition of virus-induced cytopathogenicity after 3 to 4 days by MTT assay; assay type: functional, cell-based; conditions: Bovine viral diarrhea virus isolates and strains
Procedure, shortened: (§2)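 Host cells were seeded in 96-well plates at 3×10^4 cells/well (MDBK) or 5×10^4 cells/well (BHK-21) and grown to confluent monolayers overnight. They were infected at m.o.i. 0.01 in maintenance MEM with 0.5% inactivated FBS. Serial compound dilutions were added after 1 h. Viability was read by MTT after 3–4 days at 37 °C. EC50 was taken by linear regression against untreated controls. Mean of three determinations.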

[5] = Cytotoxicity against BHK21 cells after 48 to 96 hrs by MTT assay; assay type: cell-based, Mesocricetus auratus, BHK-21; conditions: hamster; procedure, shortened: as §1
Yellow fever virus = test: Antiviral activity against Yellow fever virus 17D Stamaril Pasteur J07B01 infected in hamster BHK21 cells assessed as inhibition of virus-induced cytopathogenicity after 3 to 4 days by MTT assay; assay type: functional, cell-based; conditions: Stamaril Pasteur J07B01, BHK-21; procedure, shortened: as §2
Reovirus sp. = test: Antiviral activity against Reovirus type-1 3651 infected in hamster BHK21 cells assessed as inhibition of virus-induced cytopathogenicity after 3 to 4 days by MTT assay; assay type: functional, organism-based; conditions: Reovirus sp., 3651, BHK-21; procedure, shortened: as §2
[6] = Cytotoxicity against african green monkey Vero 76 cells after 48 to 96 hrs by crystal violet staining; assay type: cell-based; conditions: chlorocebus sabaeus
Procedure, shortened: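 Vero-76 cells were seeded at 4×10^5 cells/mL in D-MEM with L-glutamine, kanamycin and 10% FBS, then exposed to serial compound dilutions at 37 °C, 5% CO2 for 48–96 h. Viability was read by crystal violet staining. 50% cytotoxic concentration by linear regression relative to untreated controls; mean of three independent determinations.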

Coxsackievirus B5 = test: Antiviral activity against Human coxsackievirus B5 Ohio-1 infected in african green monkey Vero 76 cells assessed as reduction of virus-induced plaque formation after 3 days using crystal violet staining; assay type: functional, organism-based; conditions: Enterovirus B, Ohio-1, Vero, 72 h
Poliovirus 1 = test: Antiviral activity against Human poliovirus 1 strain Sabin Chat infected in african green monkey Vero 76 cells assessed as virus-induced reduction of plaque formation after 2 days using crystal violet staining; assay type: functional, cell-based; conditions: Enterovirus C, 48 h
Human orthopneumovirus = test: Antiviral activity against Human respiratory syncytial virus A2 infected in african green monkey Vero 76 cells assessed as reduction of virus-induced plaque formation after 5 days using crystal violet staining; assay type: functional, organism-based; conditions: 120 h
[7] = system: Vesicular stomatitis Indiana virus; test: Antiviral activity against clinical isolate Vesicular stomatitis Indiana virus infected in african green monkey Vero 76 cells assessed as reduction of virus-induced plaque formation after 2 days using crystal violet staining; assay type: functional, organism-based; conditions: 48 h
[8] = Antiviral activity against Vaccinia virus Lister Elstree infected in african green monkey Vero 76 cells assessed as reduction of virus-induced plaque formation after 3 days using crystal violet staining; assay type: functional, cell-based; conditions: 72 h
Human alphaherpesvirus 1 = test: Antiviral activity against Human herpesvirus 1 strain KOS infected in african green monkey Vero 76 cells assessed as reduction of virus-induced plaque formation after 3 days using crystal violet staining; assay type: functional, organism-based; conditions: Human alphaherpesvirus 1, KOS, 72 h

Compound: CC(C)c1nc2c(Cl)c3ncccc3cc2[nH]c1=O
- CC50 at 96 h [1]: 100 µM
- EC50 [2]: > 100 µM
- CC50 [3]: > 100 µM
- EC50 [4]: 100 µM
- CC50 [5]: > 100 µM
- EC50 (Yellow fever virus): > 100 µM
- EC50 (Reovirus sp.): > 100 µM
- CC50 [6]: > 100 µM
- EC50 (Coxsackievirus B5): > 100 µM
- EC50 (Poliovirus 1): > 100 µM
- EC50 (Human orthopneumovirus): > 100 µM
- EC50 [7]: > 100 µM
- EC50 [8]: > 100 µM
- EC50 (Human alphaherpesvirus 1): > 100 µM

Compound: Nc1ccc(-c2nc3cc4cccnc4c(Cl)c3[nH]2)cc1
- CC50 at 96 h [1]: 15 µM
- EC50 [2]: > 15 µM
- CC50 [3]: 45 µM
- EC50 [4]: 10 µM
- CC50 [5]: 42 µM
- EC50 (Yellow fever virus): > 42 µM
- EC50 (Reovirus sp.): > 42 µM
- CC50 [6]: > 100 µM
- EC50 (Coxsackievirus B5): 78 µM
- EC50 (Poliovirus 1): > 100 µM
- EC50 (Human orthopneumovirus): > 100 µM
- EC50 [7]: > 100 µM
- EC50 [8]: > 100 µM
- EC50 (Human alphaherpesvirus 1): > 100 µM

Compound: c1ccc(-c2ccc(-c3nc4cc5cccnc5cc4[nH]3)cc2)cc1
- CC50 at 96 h [1]: 8 µM
- EC50 [2]: > 8 µM
- CC50 [3]: ≥ 100 µM
- EC50 [4]: 60 µM
- CC50 [5]: 20 µM
- EC50 (Yellow fever virus): > 20 µM
- EC50 (Reovirus sp.): > 20 µM
- CC50 [6]: 80 µM
- EC50 (Coxsackievirus B5): 3 µM
- EC50 (Poliovirus 1): > 80 µM
- EC50 (Human orthopneumovirus): > 80 µM
- EC50 [7]: > 80 µM
- EC50 [8]: > 80 µM
- EC50 (Human alphaherpesvirus 1): > 80 µM

Compound: CCc1nc2cc3cccnc3c(Cl)c2[nH]c1=O
- CC50 at 96 h [1]: 51 µM
- EC50 [2]: > 51 µM
- CC50 [3]: 75 µM
- EC50 [4]: 6.5 µM
- CC50 [5]: 95 µM
- EC50 (Yellow fever virus): > 95 µM
- EC50 (Reovirus sp.): 36 µM
- CC50 [6]: 100 µM
- EC50 (Coxsackievirus B5): > 100 µM
- EC50 (Poliovirus 1): > 100 µM
- EC50 (Human orthopneumovirus): 18 µM
- EC50 [7]: 35 µM
- EC50 [8]: > 100 µM
- EC50 (Human alphaherpesvirus 1): > 100 µM

Compound: COc1ccccc1-c1nc2cc3cccnc3cc2[nH]1
- CC50 at 96 h [1]: 14 µM
- EC50 [2]: > 14 µM
- CC50 [3]: 11 µM
- EC50 [4]: ≥ 11 µM
- CC50 [5]: 32 µM
- EC50 (Yellow fever virus): > 32 µM
- EC50 (Reovirus sp.): > 32 µM
- CC50 [6]: 75 µM
- EC50 (Coxsackievirus B5): 47 µM
- EC50 (Poliovirus 1): > 75 µM
- EC50 (Human orthopneumovirus): > 75 µM
- EC50 [7]: > 75 µM
- EC50 [8]: > 75 µM
- EC50 (Human alphaherpesvirus 1): > 75 µM

Compound: Clc1c2ncccc2cc2nccnc12
- CC50 at 96 h [1]: 82 µM
- EC50 [2]: > 82 µM
- CC50 [3]: 6.5 µM
- EC50 [4]: > 6.5 µM
- CC50 [5]: 70 µM
- EC50 (Yellow fever virus): > 70 µM
- EC50 (Reovirus sp.): > 70 µM
- CC50 [6]: 90 µM
- EC50 (Coxsackievirus B5): 50 µM
- EC50 (Poliovirus 1): > 90 µM
- EC50 (Human orthopneumovirus): > 90 µM
- EC50 [7]: > 90 µM
- EC50 [8]: 57 µM
- EC50 (Human alphaherpesvirus 1): 90 µM

Compound: CCOC(=O)C(C)c1nc2c(Cl)c3ncccc3cc2[nH]c1=O (configuration not stated)
- CC50 at 96 h [1]: 11 µM
- EC50 [2]: > 11 µM
- CC50 [3]: > 100 µM
- EC50 [4]: 10 µM
- CC50 [5]: 75 µM
- EC50 (Yellow fever virus): 50 µM
- EC50 (Reovirus sp.): > 75 µM
- CC50 [6]: > 100 µM
- EC50 (Coxsackievirus B5): > 100 µM
- EC50 (Poliovirus 1): > 100 µM
- EC50 (Human orthopneumovirus): 62 µM
- EC50 [7]: > 100 µM
- EC50 [8]: > 100 µM
- EC50 (Human alphaherpesvirus 1): > 100 µM

Compound: CC(C)c1nc2cc3cccnc3c(Cl)c2[nH]c1=O
- CC50 at 96 h [1]: 48 µM
- EC50 [2]: > 48 µM
- CC50 [3]: 100 µM
- EC50 [4]: 5 µM
- CC50 [5]: > 100 µM
- EC50 (Yellow fever virus): > 100 µM
- EC50 (Reovirus sp.): 47 µM
- CC50 [6]: > 100 µM
- EC50 (Coxsackievirus B5): > 100 µM
- EC50 (Poliovirus 1): > 100 µM
- EC50 (Human orthopneumovirus): 38 µM
- EC50 [7]: 62 µM
- EC50 [8]: > 100 µM
- EC50 (Human alphaherpesvirus 1): > 100 µM

Compound: Clc1c2ncccc2cc2nc(CBr)c(CBr)nc12
- CC50 at 96 h [1]: 16 µM
- EC50 [2]: > 16 µM
- CC50 [3]: 20 µM
- EC50 [4]: > 20 µM
- CC50 [5]: > 100 µM
- EC50 (Yellow fever virus): > 100 µM
- EC50 (Reovirus sp.): > 100 µM
- CC50 [6]: > 100 µM
- EC50 (Coxsackievirus B5): > 100 µM
- EC50 (Poliovirus 1): > 100 µM
- EC50 (Human orthopneumovirus): > 100 µM
- EC50 [7]: > 100 µM
- EC50 [8]: > 100 µM
- EC50 (Human alphaherpesvirus 1): > 100 µM

Compound: Clc1ccc(-c2nc3cc4cccnc4cc3[nH]2)cc1
- CC50 at 96 h [1]: 100 µM
- EC50 [2]: > 100 µM
- CC50 [3]: > 100 µM
- EC50 [4]: 18 µM
- CC50 [5]: > 100 µM
- EC50 (Yellow fever virus): > 100 µM
- EC50 (Reovirus sp.): > 100 µM
- CC50 [6]: > 100 µM
- EC50 (Coxsackievirus B5): 43 µM
- EC50 (Poliovirus 1): > 100 µM
- EC50 (Human orthopneumovirus): > 100 µM
- EC50 [7]: > 100 µM
- EC50 [8]: > 100 µM
- EC50 (Human alphaherpesvirus 1): > 100 µM

Compound: c1cnc2cc3[nH]nnc3cc2c1
- CC50 at 96 h [1]: 40 µM
- EC50 [2]: > 40 µM
- CC50 [3]: > 100 µM
- EC50 [4]: > 100 µM
- CC50 [5]: > 100 µM
- EC50 (Yellow fever virus): > 100 µM
- EC50 (Reovirus sp.): > 100 µM
- CC50 [6]: > 100 µM
- EC50 (Coxsackievirus B5): > 100 µM
- EC50 (Poliovirus 1): > 100 µM
- EC50 (Human orthopneumovirus): > 100 µM
- EC50 [7]: > 100 µM
- EC50 [8]: > 100 µM
- EC50 (Human alphaherpesvirus 1): > 100 µM

Compound: c1ccc(-c2nc3cc4cccnc4cc3[nH]2)cc1
- CC50 at 96 h [1]: 28 µM
- EC50 [2]: > 28 µM
- CC50 [3]: 80 µM
- EC50 [4]: 10 µM
- CC50 [5]: 40 µM
- EC50 (Yellow fever virus): > 40 µM
- EC50 (Reovirus sp.): 13 µM
- CC50 [6]: > 100 µM
- EC50 (Coxsackievirus B5): 19 µM
- EC50 (Poliovirus 1): 37 µM
- EC50 (Human orthopneumovirus): > 100 µM
- EC50 [7]: > 100 µM
- EC50 [8]: > 100 µM
- EC50 (Human alphaherpesvirus 1): > 100 µM

Compound: N#CCn1nnc2cc3cccnc3c(Cl)c21
- CC50 at 96 h [1]: 100 µM
- EC50 [2]: > 100 µM
- CC50 [3]: > 100 µM
- EC50 [4]: 100 µM
- CC50 [5]: > 100 µM
- EC50 (Yellow fever virus): > 100 µM
- EC50 (Reovirus sp.): > 100 µM
- CC50 [6]: > 100 µM
- EC50 (Coxsackievirus B5): > 100 µM
- EC50 (Poliovirus 1): > 100 µM
- EC50 (Human orthopneumovirus): > 100 µM
- EC50 [7]: > 100 µM
- EC50 [8]: > 100 µM
- EC50 (Human alphaherpesvirus 1): > 100 µM
